Sampled rows, rich in hits. Any-hit rate of the full collection: about 3%.
MPTP inh: mitochondrial permeability transition pore inhibitors, primary screen, biochemical, isolated mouse mitochondria, absorbance | inhibition, % at 10 µM | AID 602449, 2012 | hit rate 1.4% among 360,000 | Ca2+ swelling absorbance, 30 min;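 active = inhibition of 50% or more, scaled per plate between neutral and stimulator controls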;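 note: 0% = DMSO wells given calcium and 100% = 1 mM EGTA wells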
MIN6 prolif: inducers of MIN6 beta-cell proliferation, primary screen, ATP luminescence, uHTS; MIN6 cells proliferation, ATPlite luminescence, 48 h; cells starved in 0.2% serum; 100% = growth in 10% serum; proliferation, % at 10 µM; hit rate 0.29% among 330,000;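 active = compounds whose signal lies at least 3.5 SD above the mean of all wells on their plate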;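 note: 0% = DMSO-treated cells in low-serum medium and 100% = 10% serum control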
UBC13 inh: UBC13 polyubiquitin chain formation inhibitors, primary screen, biochemical, TR-FRET, uHTS; inhibition, % at 20 µM; hit rate 0.47% among 330,000; AID 485273, 2010; in the data active = inhibition above about 45%, passing the limit was not always enough
Apaf-1 inh: inhibitors of human Apaf-1 apoptosome, primary screen, biochemical, DEVD-Rh110 fluorescence, uHTS; inhibition, % at 20 µM; reconstituted apoptosome caspase-3 activity; hit rate 0.71% among 330,000; AID 489030, 2010; active = inhibition of at least 40% at 20 µM;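 note: plate controls were DMSO wells for no effect and DEVD-CHO caspase inhibitor wells for full effect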
Target sequence (O14727 whole entry, looked up): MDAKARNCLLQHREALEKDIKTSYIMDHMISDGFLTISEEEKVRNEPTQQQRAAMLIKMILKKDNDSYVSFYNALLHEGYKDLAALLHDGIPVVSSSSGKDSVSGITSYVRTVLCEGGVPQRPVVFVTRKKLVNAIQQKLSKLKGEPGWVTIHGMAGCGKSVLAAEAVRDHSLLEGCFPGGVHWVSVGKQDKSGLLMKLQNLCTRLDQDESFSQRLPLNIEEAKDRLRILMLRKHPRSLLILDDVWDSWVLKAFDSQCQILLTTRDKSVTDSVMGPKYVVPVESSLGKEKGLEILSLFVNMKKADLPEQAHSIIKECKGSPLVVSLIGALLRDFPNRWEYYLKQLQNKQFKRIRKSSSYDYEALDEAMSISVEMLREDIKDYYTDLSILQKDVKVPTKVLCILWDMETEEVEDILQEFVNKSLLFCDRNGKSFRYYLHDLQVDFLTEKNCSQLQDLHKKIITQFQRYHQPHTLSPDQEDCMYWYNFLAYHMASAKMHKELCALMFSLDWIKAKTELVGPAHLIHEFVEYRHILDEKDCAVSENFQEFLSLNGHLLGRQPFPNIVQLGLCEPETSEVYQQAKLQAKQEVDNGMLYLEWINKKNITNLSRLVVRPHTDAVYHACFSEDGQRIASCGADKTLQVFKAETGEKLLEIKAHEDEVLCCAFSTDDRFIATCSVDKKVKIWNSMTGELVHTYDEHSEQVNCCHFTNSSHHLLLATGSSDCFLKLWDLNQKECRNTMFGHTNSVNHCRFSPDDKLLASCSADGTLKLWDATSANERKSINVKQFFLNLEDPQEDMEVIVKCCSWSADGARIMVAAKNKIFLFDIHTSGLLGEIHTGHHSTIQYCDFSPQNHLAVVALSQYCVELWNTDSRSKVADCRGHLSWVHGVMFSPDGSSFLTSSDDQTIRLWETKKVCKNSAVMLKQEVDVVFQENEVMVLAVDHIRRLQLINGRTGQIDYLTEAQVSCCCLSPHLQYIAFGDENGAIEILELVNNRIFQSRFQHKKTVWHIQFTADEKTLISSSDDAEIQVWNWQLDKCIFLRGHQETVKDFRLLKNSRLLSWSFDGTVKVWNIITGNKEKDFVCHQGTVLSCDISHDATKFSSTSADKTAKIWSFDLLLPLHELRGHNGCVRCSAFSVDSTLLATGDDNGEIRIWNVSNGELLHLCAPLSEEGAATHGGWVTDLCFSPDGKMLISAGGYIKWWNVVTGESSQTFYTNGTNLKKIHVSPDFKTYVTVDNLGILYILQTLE
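Medium: Hepes buffer, pH 7.5 / System: biochemical Apaf-1 apoptosome reconstitution / Measured by: Rh110 fluorescence, excitation 480 nm, emission 540 nm / Times: compound with Apaf-1, dATP, procaspase-3 30 min, then 50 min reaction, room temperature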
hiPSC survival: enhancers of single-cell hiPSC survival, primary screen, ATPlite luminescence; 100% = ROCK inhibitor wells, 0% = DMSO; survival enhancement, % at 20 µM; hit rate 0.044% among 360,000; in the data active = survival enhancement above about 18%;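 note: cells exposed to compounds for 16 hours before the ATP read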
Exocytosis inh: LAMP-1 surface exposure blockers, TALL-104 cells – cell-based, flow cytometry, MLPCN library, primary screen | AID 651702, 2012 | TALL-104 LAMP-1 surface exposure; cells stimulated with thapsigargin and PMA | inhibition, % at 10 µM | hit rate 0.66% among 360,000;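 active = inhibition above about 55%, limit read from the data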
Apaf-1 inh conf: Apaf-1 inhibitors, single-dose retest, confirmation, biochemical, fluorescence, DEVD-Rh110, 20 µM; inhibition, % at 20 µM; AID 504614, 2011; hit rate 25% among 1,800; reconstituted apoptosome, caspase-3 DEVD-Rh110 fluorescence; shares compounds with Apaf-1 inh;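 active = mean inhibition of at least 40% at 20 µM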;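 note: plate controls were DMSO wells for no effect and DEVD-CHO caspase inhibitor control wells for full effect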
Rh110 interf inh: Rh110 fluorescence interference by putative Apaf-1 inhibitors, confirmation, artefact control for Apaf-1 inhibitor project, biochemical, 20 µM; shares compounds with Apaf-1 inh; quenched caspase reaction; activation (fluorescence interference), % at 20 µM; 1,800 tested, under 10 active;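 active = signal rise of 40% or more at 20 µM, treated as a fluorescence artifact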
Fluor interf inh: fluorescence interference of Apaf-1 inhibitor hits, dose response, artefact control for Apaf-1 inhibitor project; fluorescence interference counterscreen, Apaf-1 assay format; shares compounds with Apaf-1 inh; AID 588538, 2011; 460 tested, under 10 active; IC50, µM; call rule not given here
* marks the source's active call; other numbers are inactive results.

`COc1cccc(CNC(=O)CCCC(=O)NC(C)CCc2ccccc2)c1` (configuration not stated) gave MPTP inh -1, MIN6 prolif -1, UBC13 inh -2, Apaf-1 inh 11, hiPSC survival 1 and Exocytosis inh 9.
Screening COc1ccccc1NC(=O)C(C)OC(=O)CCNS(=O)(=O)c1ccc(C)c(C)c1 (configuration not stated) returned MPTP inh -2, MIN6 prolif 1, UBC13 inh 17, Apaf-1 inh 11, hiPSC survival 0 and Exocytosis inh 0.
For CC(=O)C1=C(C)OC2(O)c3ccccc3C(=O)C12O (configuration not stated) the results were MPTP inh 0, MIN6 prolif 0, UBC13 inh -45, Apaf-1 inh 93*, hiPSC survival 0, Exocytosis inh 3, Apaf-1 inh conf 90*, Rh110 interf inh 4 and Fluor interf inh >100.
`COc1ccc(C(=O)c2nccc3cc(OC)c(OC)cc23)cc1OC` gave MPTP inh 0, MIN6 prolif 0, UBC13 inh -86, Apaf-1 inh 84*, hiPSC survival 0, Exocytosis inh 0, Apaf-1 inh conf 44*, Rh110 interf inh -4 and Fluor interf inh >100.
Screening COc1cccc(-c2nnc(SC(C(=O)c3c[nH]c4ccccc34)c3ccccc3)n2C)c1 (configuration not stated) returned MPTP inh 3, MIN6 prolif -6, UBC13 inh -6, Apaf-1 inh 43*, hiPSC survival 1, Exocytosis inh 4, Apaf-1 inh conf 22 and Rh110 interf inh 8.
Screening OC(CN1CCCCC1)c1ccc2c3c(cccc13)CC2 (configuration not stated) returned MPTP inh 0, hiPSC survival 4 and Exocytosis inh -1.
For CCCc1cc(=O)oc2cc(C)cc(OCC(=O)NCc3cccnc3)c12 the results were MPTP inh 0, MIN6 prolif 0, UBC13 inh 17, Apaf-1 inh -3, hiPSC survival 0 and Exocytosis inh 4.
`CCN1CCN(CCCNC(=O)c2cc3c(s2)-c2ccccc2OC3)CC1` gave MPTP inh 0, MIN6 prolif -6, UBC13 inh 24, Apaf-1 inh 5, hiPSC survival 0 and Exocytosis inh 5.
For O=C(CCn1c2c(c3ccccc31)CCCC2)NNC(=O)c1ccc(Cl)c([N+](=O)[O-])c1 the results were MPTP inh 26, MIN6 prolif -7, UBC13 inh -8, Apaf-1 inh 89*, hiPSC survival -1, Exocytosis inh -2, Apaf-1 inh conf 87*, Rh110 interf inh 8 and Fluor interf inh >100.
CC[C@H](C)[C@@H]1NC(=O)[C@H]([C@@H](C)CC)NC(=O)[C@@H](CC(C)C)NC(=O)[C@H](Cc2ccccc2)NC(=O)[C@H](Cc2ccccc2)NC(=O)[C@@H]2CCCN2C(=O)[C@@H]2CCCN2C(=O)[C@H](C(C)C)NC(=O)[C@H](CC(C)C)NC1=O was read as MPTP inh 1, MIN6 prolif -6, UBC13 inh -7, Apaf-1 inh 54*, hiPSC survival -1, Exocytosis inh -2, Apaf-1 inh conf 19 and Rh110 interf inh 10.
Screening C[C@H](CO)N1C[C@H](C)[C@@H](CN(C)Cc2ccc(Oc3ccccc3)cc2)Oc2c(NC(=O)C3CC3)cccc2C1=O returned MPTP inh 0, MIN6 prolif -6, UBC13 inh 16, Apaf-1 inh 43*, hiPSC survival -1, Exocytosis inh 0, Apaf-1 inh conf 22 and Rh110 interf inh -4.
For COc1ccccc1C(=O)N1CCN(C(=O)[C@H]2O[C@@H](n3cnc4c(N)ncnc43)[C@H](O)[C@@H]2O)CC1 the results were MPTP inh -1, hiPSC survival 0 and Exocytosis inh -4.
`O=C(N/N=C/c1c(O)ccc2ccccc12)c1cccnc1` gave MPTP inh 1, MIN6 prolif -5, UBC13 inh -12, Apaf-1 inh 11, hiPSC survival 0 and Exocytosis inh 14.
For Cc1cc(C)c(NS(=O)(=O)c2ccccc2)c(C)c1 the results were MPTP inh 1, hiPSC survival -1 and Exocytosis inh -18.
`O=c1cc(CN2CCN(C/C=C/c3ccccc3)CC2)c2cc(O)c(-c3ccccc3)cc2o1` gave MPTP inh 4, MIN6 prolif 0, UBC13 inh 8, Apaf-1 inh 0, hiPSC survival -2 and Exocytosis inh 46.
`COc1ccc(CCN2CC(C(=O)Nc3ccc(S(C)(=O)=O)cc3)CC2=O)cc1OC` (configuration not stated) gave MPTP inh 0, MIN6 prolif 0, UBC13 inh 1, Apaf-1 inh -4, hiPSC survival 0 and Exocytosis inh -3.
CCCC[n+]1ccn(-c2nc3ccccc3nc2[N-]S(=O)(=O)c2ccc(Br)cc2)c1 was read as MPTP inh 2, MIN6 prolif -1, UBC13 inh 24, Apaf-1 inh -13, hiPSC survival 0 and Exocytosis inh -9.
CCc1ccc2cccc3c2c1N=CN3C was read as MPTP inh 1, MIN6 prolif -2, UBC13 inh -46, Apaf-1 inh 87*, hiPSC survival 0, Exocytosis inh 18, Apaf-1 inh conf 18 and Rh110 interf inh -4.
Screening CCOC(=O)C1=CCN(S(=O)(=O)c2ccc(Cl)cc2)C1c1ccccc1 (configuration not stated) returned MPTP inh 1, hiPSC survival 2 and Exocytosis inh 1.
For CCOC(=O)N1CCN(C(=O)c2cccc(S(=O)(=O)Nc3ccc(OC)cc3)c2)CC1 the results were MPTP inh 0, MIN6 prolif -3, UBC13 inh 11, Apaf-1 inh 51*, hiPSC survival 1, Exocytosis inh -1, Apaf-1 inh conf 34 and Rh110 interf inh -2.
`COc1ccccc1Nc1cc2cc(Br)ccc2c(=O)[nH]1` gave MPTP inh 1, MIN6 prolif -4, UBC13 inh -137, Apaf-1 inh 97*, hiPSC survival 7, Exocytosis inh 7, Apaf-1 inh conf 98*, Rh110 interf inh 16 and Fluor interf inh >100.

Screening results (PubChem)
